PubChem BioAssay AID804 (SRMLSC, 2007)
In all, about 140,000 compounds went through this assay and about 710 (0.51%) were called active.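 How the source made its calls: active means inhibition above a set limit, 3 SD over the mean compound inhibition (cut at about 44% in these data); inactive means the rest.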 What follows is part of a selection rich in actives, with near analogues and random picks from the rest.

Test: growth inhibitors of yeast BB579 in restrictive medium, primary screen, yeast lifespan-shortening project, S. cerevisiae (AID 804)
Settings: OD615, 48 h, at 10 µM, stronger effect = higher value
How it was run: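 controls = amphotericin B 10 µg/mL, positive | assay system = DeaD yeast strain BB579 | schedule = 48 h compound exposure at 30 °C after 4 h preincubation | detection = OD615 turbidity measurement | medium = restrictive CSMM-D medium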
With `Cc1ccc(NC(=O)COC(=O)CCc2nc3ccccc3n2-c2ccccc2)c(C)c1` the inhibition was -45.6% (inactive). For `CCc1ccc2c(c1)C1(NN=C(c3ccccc3)S1)C(=O)N2` (stereo not drawn), the inhibition was 94.7% (active). In the case of `Cc1cccc(NC(=S)N(CCN(C)C)C(C)c2ccco2)c1` (stereo not drawn), the inhibition is reported as -21.1% (inactive). In the case of `COc1ccc(S(=O)(=O)N2CN(CCc3ccc(OC)c(OC)c3)c3nc4ccccc4nc32)cc1`, the inhibition is reported as -25.7% (inactive). With `CCOC(=O)C1CCN(C(=O)/C=C/c2cc(OC)c(OC)c(OC)c2)CC1` the inhibition was -12.6% (inactive). In the case of `Cc1ccc(C(=O)NCC2CCCO2)o1` (stereo not drawn), the inhibition is reported as -26.6% (inactive). With `CC(Sc1nnc2c(n1)C1CCC2(C)C1(C)C)C(=O)Nc1ccccc1` (stereo not drawn) the inhibition was -23.4% (inactive). For `Cc1c(Cl)c([N+](=O)[O-])nn1CCCC(=O)Nc1cc(Cl)ccc1Cl`, the inhibition was 2.39% (inactive). In the case of `Cn1c(-c2ccco2)nc2cc3ccccc3cc21`, the inhibition is reported as 60.5% (active). For `COc1ccc(CCNC(=O)c2ccco2)cc1`, the inhibition was -10.2% (inactive). In the case of `Cc1cc(/C=C2/NC(=O)NC2=O)c(C)n1-c1cccnc1`, the inhibition is reported as -7.15% (inactive). For `Cc1occc1C(=O)Nc1nnc(C2CCCCC2)s1`, the inhibition was -32.1% (inactive). For `CCCCCCCC[n+]1cccc(C(=O)N2c3c(nc(N)[nH]c3=O)NC(C)C2C)c1` (stereo not drawn), the inhibition was -5.07% (inactive). For `CCOC(=O)CC(NC(=O)C1c2ccccc2Oc2ccccc21)c1ccc(C)cc1` (stereo not drawn), the inhibition was -27.5% (inactive). With `NS(=O)(=O)c1ccc(N=Cc2ccc(Br)s2)cc1` the inhibition was -15% (inactive). In the case of `Cc1ccc2[nH]c(=O)c(CC=C(Cl)Cl)c(C)c2c1`, the inhibition is reported as -51.5% (inactive). In the case of `CCn1c(C(C)NC(=O)c2ccc(C)cc2)n[nH]c1=S` (stereo not drawn), the inhibition is reported as -50.9% (inactive). With `COc1cccc(NC(=S)N(CCc2c(C)[nH]c3ccccc23)Cc2ccco2)c1` the inhibition was -16.9% (inactive). For `O=C(O)c1ccc(/C=N/NC(=O)c2ccc(Br)cc2)cc1`, the inhibition was -28.3% (inactive). In the case of `O=C(CNCc1ccc(F)cc1)Nc1ccccc1-c1ccccc1`, the inhibition is reported as -20.9% (inactive). With `COc1cccc(N(C(=O)C2COc3ccccc3O2)C(C(=O)NC2CCCCC2)c2ccc(O)cc2)c1` (stereo not drawn) the inhibition was -6.16% (inactive). In the case of `O=C(C1CCCO1)N1CCN(C(=S)Nc2cccc(Cl)c2)CC1` (stereo not drawn), the inhibition is reported as -3.25% (inactive). With `O=C(COC(=O)c1cc(-c2cccs2)nn1-c1ccccc1)Nc1cc([N+](=O)[O-])ccc1Cl` the inhibition was -30.3% (inactive). With `CCC(=O)Nc1c(S(=O)(=O)c2ccccc2)c2nc3ccccc3nc2n1Cc1ccccc1` the inhibition was -16.3% (inactive). For `Cc1cccc(NC(=S)NCc2ccc3[nH]c4c(c3c2)CCCC4)c1`, the inhibition was 15.9% (inactive). With `Cc1cc(Br)ccc1NC(=O)C1CCCO1` (stereo not drawn) the inhibition was -21.5% (inactive). For `O=C1C=C(c2ccc(Cl)cc2)C(=O)N1Nc1ccccc1`, the inhibition was 98.1% (active). With `CCN1CCN(C(c2cccnc2)c2cc(Cl)c3cccnc3c2O)CC1` (stereo not drawn) the inhibition was 6.22% (inactive). With `Cc1nn(Cc2ccccc2)c(C)c1C(=O)NCCN1C(=O)S/C(=C\c2ccc(F)cc2)C1=O` the inhibition was -32.9% (inactive). In the case of `CCCCOc1ccc(C(=O)NCC(=O)OCC(=O)N2CCN(S(=O)(=O)c3ccc(C)cc3C)CC2)cc1`, the inhibition is reported as -38.7% (inactive). In the case of `CCOC(=O)c1ccccc1C(=O)N1CCOCCOCCOCC1`, the inhibition is reported as -13.3% (inactive). For `N#C/C(=C/c1cccc([N+](=O)[O-])c1)c1nnc2n1CCCCC2`, the inhibition was -18.8% (inactive). With `Clc1cccc(CN2COc3c(cc(Cl)c4cccnc34)C2)c1` the inhibition was 99.4% (active). For `CCN=C1S/C(=C\c2cc(Br)ccc2OCC(=O)OCC)C(=O)N1CC`, the inhibition was -14.3% (inactive). For `COc1ccc(CCNC(=O)CSc2nc(-c3ccc(OC)c(OC)c3)ccc2C#N)cc1`, the inhibition was -21.2% (inactive). For `COc1cc(/C=C/C(=O)OCC(=O)Nc2cccc(Oc3ccccc3)c2)ccc1O`, the inhibition was -29.9% (inactive). In the case of `O=C(NC1CCCC1)C(NS(=O)(=O)c1ccc(Br)s1)c1ccccc1` (stereo not drawn), the inhibition is reported as -26.3% (inactive). With `CCOC(=O)c1cnc(-c2ccccc2)nc1Oc1ccc(C)cc1` the inhibition was -3.41% (inactive). For `O=C1Nc2ccccc2C12Nc1ccccc1S2` (stereo not drawn), the inhibition was -30.7% (inactive). For `O=C(CN1CCN(c2ccc(O)cc2)CC1)Nc1cc(S(=O)(=O)N2CCOCC2)ccc1Cl`, the inhibition was -37.9% (inactive). For `CC1=C[C@H]2Cc3cc(C)cc(C)c3S(=O)(=O)[C@@H]2C=C1`, the inhibition was -12.4% (inactive). In the case of `O=[N+]([O-])c1cc(C(F)(F)F)ccc1NN=C1CCCC1`, the inhibition is reported as -8.75% (inactive). In the case of `CC(C)(C)C1CCC(=NNC(=O)c2cc(-c3ccccc3)n[nH]2)CC1` (stereo not drawn), the inhibition is reported as -16.9% (inactive). In the case of `C/C(=N/NC(=O)C1COc2ccccc2O1)c1ccco1` (stereo not drawn), the inhibition is reported as -32.3% (inactive). In the case of `C=CCN(CC=C)S(=O)(=O)c1ccc(C(=O)Nc2nc3c(s2)CCc2ccccc2-3)cc1`, the inhibition is reported as -67.9% (inactive). In the case of `CCCCC(O)(CCCC)C(=O)NN(C(=O)CCl)c1ccccc1`, the inhibition is reported as -4.22% (inactive). For `Cc1cccc(OP(=O)(Nc2c(C)n(C)n(-c3ccccc3)c2=O)Oc2cccc(C)c2)c1`, the inhibition was -0.66% (inactive). With `O=C(Nc1cccc(F)c1)c1coc(=O)c(Br)c1` the inhibition was -16.6% (inactive). For `CC(=O)c1c(N2CCN(c3ccc(F)cc3)CC2)nc(=S)n(-c2ccccc2)c1C`, the inhibition was -54.2% (inactive). With `CC(C)n1c(O)c(N=Nc2ccccn2)c2ccccc21` the inhibition was -16.1% (inactive). In the case of `CC(C)(C)C1C/C(=C/c2ccco2)C(=O)/C(=C/c2ccco2)C1` (stereo not drawn), the inhibition is reported as -19.6% (inactive). In the case of `COC(=O)C1=C(C)N(C)C(=S)NC1c1ccccc1` (stereo not drawn), the inhibition is reported as 8.95% (inactive). With `COc1ccc([C@H]2[C@H](C(C)=O)N3N=Cc4ccccc4C3C23C(=O)OC(C)(C)OC3=O)cc1` (stereo partly drawn) the inhibition was -14.6% (inactive). For `CCC(NC(=O)c1ccccc1NC(=O)c1ccccc1)C(=O)NNC(=O)CSc1nc2ccccc2o1` (stereo not drawn), the inhibition was -6.61% (inactive). For `CCOC(=O)NN1C(=O)c2ccccc2NC1c1cccc(O)c1` (stereo not drawn), the inhibition was 9.36% (inactive). In the case of `Cc1ccc(-n2c(SCC(=O)N3c4ccccc4Sc4ccccc43)nnc2-c2ccncc2)cc1`, the inhibition is reported as -47.4% (inactive). With `COCC(C)n1c(C)cc(C(=O)CSc2cc(C)c3ccccc3n2)c1C` (stereo not drawn) the inhibition was -56.2% (inactive). With `CC(C)C(=O)Nc1ccc2c3c(cccc13)CC2` the inhibition was -41.5% (inactive). For `CCOC(=O)c1cc2c(nc1NC(=S)Nc1ccccc1)CC(C)(CC)OC2` (stereo not drawn), the inhibition was 0.93% (inactive). For `Cc1ccc2nc(S(=O)(=O)O)[nH]c2c1`, the inhibition was -11.6% (inactive). In the case of `O=S(=O)(c1ccc(F)cc1)N1CCN(C(=S)NCc2ccco2)CC1`, the inhibition is reported as -18% (inactive). With `CCS(=O)(=O)N1Cc2ccccc2CC1C(=O)Nc1nc2ccc(F)cc2s1` (stereo not drawn) the inhibition was -23% (inactive). For `Cc1cccc(OCC(=O)NC(=S)Nc2ccccc2N2CCOCC2)c1`, the inhibition was -49.4% (inactive). In the case of `O=C1c2cccc3cc(Br)cc(c23)C(=O)N1Nc1ccccc1`, the inhibition is reported as -67.3% (inactive). In the case of `Cc1cc(OCCCC(=O)NCCN2C(=O)S/C(=C\c3cccnc3)C2=O)ccc1Cl`, the inhibition is reported as -3.48% (inactive). For `Nc1nc(NC(=O)/C=C/c2ccccc2)nn1-c1ccccc1`, the inhibition was -11.2% (inactive). In the case of `Cc1ncc(CC(=O)n2cc(C(=O)c3cc(Cl)ccc3O)cn2)s1`, the inhibition is reported as 68.2% (active). For `COc1cccc(NC(=S)NC(=O)c2c(Cl)c(C)nn2C)c1`, the inhibition was -62.5% (inactive). With `CN(Cc1ccccc1)C(=O)COC(=O)c1ccccc1Nc1ccccc1` the inhibition was -8.71% (inactive). For `CCN1/C(=C/c2ccc3ccc(C)cc3[n+]2CC)Sc2ccccc21`, the inhibition was 82.5% (active). With `O=C(Cc1c[nH]c2ccccc12)N/N=C/c1cccc(F)c1` the inhibition was -39.1% (inactive). In the case of `CN(c1nc2ccccc2n2c(-c3ccco3)nnc12)S(=O)(=O)c1ccccc1`, the inhibition is reported as -17.9% (inactive). With `Cc1cc(/C=C2\SC(=Nc3ccc(N4CCOCC4)cc3)N(C)C2=O)c(C)n1-c1cccnc1` the inhibition was -7.27% (inactive). With `CCOC(=O)c1nn(-c2ccccc2F)c2nc(Nc3ccccc3)cc(=O)n12` the inhibition was -45.6% (inactive). In the case of `COCCn1c(SCC(=O)Nc2ccc3c(c2)CCC3)nc2ccccc2c1=O`, the inhibition is reported as -36.9% (inactive). For `CC(=O)NC1=NN(C(C)=O)C(C)(c2ccc(C)cc2)S1` (stereo not drawn), the inhibition was -33.1% (inactive). In the case of `O=C(Nc1cccc([N+](=O)[O-])c1)c1ccc2c(c1)OCO2`, the inhibition is reported as -10.3% (inactive). For `O=C(Nc1ccccc1)OCc1cc(-c2ccc(Cl)cc2)on1`, the inhibition was -39.2% (inactive). With `Cn1c(=O)c(C(=O)Nc2ncccn2)c(O)c2ccccc21` the inhibition was 68.5% (active). With `Nc1c(C(=O)NCc2ccccc2)nnn1Cc1cccc(Cl)c1` the inhibition was -3.98% (inactive). With `Cc1ccc(NC(=O)c2sc3nc(N)c(C#N)cc3c2N)cc1` the inhibition was -23.2% (inactive). In the case of `O=C1OC(OC(=O)c2ccccc2Br)C(N2CCOCC2)=C1Cl` (stereo not drawn), the inhibition is reported as -32.6% (inactive). For `Cc1ccc(Cl)cc1N1CCN(C(=O)c2cccc3c(=O)c(C)c(-c4ccccc4)oc23)CC1`, the inhibition was -11.9% (inactive). With `NC(N)=N/N=C/c1ccc(OCc2ccc(Cl)cc2Cl)cc1` the inhibition was 99.3% (active). With `COc1cc(/C=C2\SC(=S)N(Nc3ncc(C(F)(F)F)cc3Cl)C2=O)cc(OC)c1OC` the inhibition was -16.3% (inactive). With `CCN(CC)c1ccc(S(=O)(=O)N2CCOCC2)cc1NC(=O)CSc1cccc[n+]1[O-]` the inhibition was 89% (active). For `CNc1ccc(NC(C)=O)cc1[N+](=O)[O-]`, the inhibition was -4.52% (inactive). In the case of `Cc1csc(=Nc2ccccc2)n1CCO`, the inhibition is reported as -3.94% (inactive). For `N#C/C(=C(/O)COC(=O)COc1ccc(Cl)cc1)c1nc2ccccc2[nH]1`, the inhibition was -22.6% (inactive). In the case of `Cc1cc2oc(C(=O)Nc3c(C)n(C)n(-c4ccccc4)c3=O)c(C)c2cc1Cl`, the inhibition is reported as -44% (inactive). With `CC(C)(C)c1ccc(/C=C/C(=O)Nc2ncccn2)cc1` the inhibition was -6.47% (inactive). In the case of `COc1ccc(C)cc1NC(=O)C(Sc1ccccc1)c1ccccc1` (stereo not drawn), the inhibition is reported as -2.09% (inactive). For `CCOC(=O)NN1C(=O)c2ccccc2NC1c1ccccc1O` (stereo not drawn), the inhibition was 7.28% (inactive).
